{"source": "ChEMBL document CHEMBL4425134", "about": "“Analogs of the ATP-Sensitive Potassium (KATP) Channel Opener Cromakalim with in Vivo Ocular Hypotensive Activity” (J Med Chem, 2016)", "key": {"[1]": {"test_system": "Mus musculus", "test": "Antiglaucoma activity in normotensive C57BL/6 mouse assessed as reduction in intraocular pressure at 2.5 mM compound solution in PBS administered topically once daily as bolus dose to contralateral eye for 7 days measured up to 23 hrs post daily administration by tonometer", "type": "functional", "in_short": "(§1)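 C57BL/6 retired breeders (>7 months old) received a 5 µl bolus of 2.5 mM solution in PBS topically to one eye once daily for 7 consecutive days, with PBS to the contralateral eye. IOP was measured in conscious, non-anesthetized mice by hand-held rebound tonometer at 1, 4 and 23 h after dosing. Daily IOP is the mean of the three readings, expressed as treated minus vehicle eye (mm Hg). n=10 (days 1–10), n=6 after.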"}, "[2]": {"test": "Stability in D2O solution assessed as compound decomposition after 1 week by 31P NMR analysis", "type": "physicochemical", "details": "168 h"}, "[3]": {"test": "Stability in D2O solution assessed as compound decomposition after 1 week by 1H NMR analysis", "type": "physicochemical", "details": "168 h"}, "[4]": {"test": "(§2) Toxicity in normotensive C57BL/6 mouse assessed as effect on cell structure in aqueous humor outflow pathway at 5 mM administered topically as solution in PBS once daily as bolus dose to contralateral eye for 5 days by hematoxylin and eosin staining based transmission electron microscopic analysis", "type": "organism-based", "details": "in vivo, topical_or_ocular, 120 h, 5000 µM"}, "[5]": {"test_system": "Mus musculus", "test": "Antiglaucoma activity in normotensive C57BL/6 mouse assessed as reduction in intraocular pressure at 5 mM administered topically as solution in PBS once daily as bolus dose to contralateral eye for 5 days followed by 5 mM sodium (3S,4R)-6-cyano-2,2-dimethyl-4-(2-oxopyrrolidin-1-yl)chroman-3-yl phosphate treatment for 5 days by tonometer", "type": "functional", "in_short": "(§3)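 C57BL/6 mice received sequential once-daily topical 5 µl boluses of 5 mM enantiomers dissolved in PBS to one eye, with vehicle to the contralateral eye. IOP was read by rebound tonometer in conscious mice at 1, 4 and 23 h post-dose, averaged, and expressed relative to the vehicle eye. n=10.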"}, "[6]": {"test": "(§4) Toxicity in normotensive C57BL/6 mouse assessed as effect on cell number in aqueous humor outflow pathway at 5 mM administered topically as solution in PBS once daily as bolus dose to contralateral eye for 5 days by hematoxylin and eosin staining based transmission electron microscopic analysis", "type": "organism-based", "details": "in vivo, topical_or_ocular, 120 h, 5000 µM"}, "[7]": {"test": "as §4, with “solution in mixture of DMSO, cremophor EL and PBS once” for “solution in PBS once”", "type": "organism-based", "details": "in vivo, topical_or_ocular, 120 h, 5000 µM"}, "[8]": {"test": "as §2, with “solution in mixture of DMSO, cremophor EL and PBS once” for “solution in PBS once”", "type": "organism-based", "details": "in vivo, topical_or_ocular, 120 h, 5000 µM"}, "[9]": {"test_system": "Mus musculus", "test": "Antiglaucoma activity in normotensive C57BL/6 mouse assessed as reduction in intraocular pressure at 5 mM administered topically as solution in mixture of DMSO, cremophor EL and PBS once daily as bolus dose to contralateral eye for 5 days pretreated with 5 mM dexcromakalim for 6 days by tonometer", "type": "functional", "in_short": "(§5)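 Following baseline IOP, C57BL/6 mice were dosed topically once daily with a 5 µl bolus to one eye. Dexromakalim was given for 6 days, then levromakalim for 5 days. Each was made as a 100 mM DMSO stock diluted to 5 mM with 10% cremophor EL in PBS. IOP was read by rebound tonometer versus the vehicle-treated contralateral eye.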"}, "[10]": {"test": "(§6) Toxicity in normotensive C57BL/6 mouse assessed as effect on cell structure in aqueous humor outflow pathway at 5 mM administered topically as solution in mixture of DMSO, cremophor EL and PBS once daily as bolus dose to one eye for 6 days by hematoxylin and eosin staining based transmission electron microscopic analysis", "type": "organism-based", "details": "in vivo, topical_or_ocular, 144 h, 5000 µM"}, "[11]": {"test": "as §6, with “number” for “structure”", "type": "organism-based", "details": "in vivo, topical_or_ocular, 144 h, 5000 µM"}, "[12]": {"test_system": "Mus musculus", "test": "Antiglaucoma activity in normotensive C57BL/6 mouse assessed as reduction in intraocular pressure at 5 mM administered topically as solution in mixture of DMSO, cremophor EL and PBS once daily as bolus dose to one eye for 6 days followed by 5 mM levcromakalim treatment for 5 days by tonometer", "type": "functional", "in_short": "as §5"}, "[13]": {"test": "Stability of compound in D2O solution", "type": "physicochemical"}, "[14]": {"test": "Solubility in water at 10 mg/ml", "type": "physicochemical", "details": "buffer"}, "[15]": {"test_system": "Mus musculus", "test": "Antiglaucoma activity in normotensive C57BL/6 mouse assessed as reduction in intraocular pressure at 5 mM compound solution in PBS administered topically once daily as bolus dose to one eye for 6 days measured up to 23 hrs post daily administration by tonometer", "type": "functional", "in_short": "(§7)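 Mice received a 5 mM solution in PBS as a 5 µl topical bolus to one eye once daily for 6 days, with PBS to the contralateral eye. IOP was read by rebound tonometer in conscious mice at 1, 4 and 23 h post-dose and averaged. Values are expressed as treated minus control eye. Readings continued after treatment stopped. n=10 (days 1–9), n=6 (days 10–12).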"}, "[16]": {"test": "Prodrug activation in buffer containing ZnCl2, MgCl2 and sodium glycine assessed as alkaline phosphatase (unknown origin)-mediated levcromakalim formation", "details": "human"}, "[17]": {"test": "Toxicity in normotensive C57BL/6 mouse assessed as alteration in morphology of aqueous humor outflow pathway at 2.5 mM compound solution in PBS administered topically once daily as bolus dose to contralateral eye for 7 days by hematoxylin and eosin staining based transmission electron microscopic analysis", "type": "organism-based", "details": "in vivo, topical_or_ocular, 168 h, 2500 µM", "in_short": "(§8)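 After once-daily topical dosing of C57BL/6 mice with 2.5 mM in PBS (5 µl), some animals were sacrificed. Aqueous outflow pathway tissues (trabecular meshwork, Schlemm's canal) were examined by hematoxylin and eosin stained sections and by transmission electron microscopy. Cell structure and number were compared with vehicle-treated eyes.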"}, "[18]": {"test_system": "Oryctolagus cuniculus", "test": "(§9) Antiglaucoma activity in normotensive Dutch-belted pigmented rabbit assessed as reduction in intraocular pressure at 5 mM administered topically as solution in PBS once daily as bolus dose to contralateral eye for 4 days pretreated with 2.5 mM compound for 4 days measured up to 23 hrs post daily administration by tonometer", "type": "functional", "in_short": "(§10)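 In normotensive Dutch-belted pigmented rabbits, a PBS solution was applied topically as a 50 µL bolus to one eye once daily: 2.5 mM for 4 days, then 5 mM for 4 days. IOP was measured at 1, 4 and 23 h after each dose and averaged. Values are the absolute difference between treated and control eyes (mmHg).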"}, "[19]": {"test": "as §2, with “at 2.5” for “at 5”, “mM compound” for “mM administered topically as”, “PBS administered topically” for “PBS”, “for 7” for “for 5”", "type": "organism-based", "details": "in vivo, topical_or_ocular, 168 h, 2500 µM", "in_short": "as §8"}, "[20]": {"test": "as §4, with “at 2.5” for “at 5”, “mM compound” for “mM administered topically as”, “PBS administered topically” for “PBS”, “for 7” for “for 5”", "type": "organism-based", "details": "in vivo, topical_or_ocular, 168 h, 2500 µM", "in_short": "as §8"}, "[21]": {"test_system": "Oryctolagus cuniculus", "test": "as §9, with “2.5” for “5”, “followed by 5” for “pretreated with 2.5”, “compound treatment” for “compound”", "type": "functional", "in_short": "as §10"}, "[22]": {"test_system": "Mus musculus", "test": "Antiglaucoma activity in normotensive C57BL/6 mouse assessed as reduction in intraocular pressure at 5 mM administered topically as solution in PBS once daily as bolus dose to contralateral eye for 5 days pretreated with 5 mM sodium (3R,4S)-6-cyano-2,2-dimethyl-4-(2-oxopyrrolidin-1-yl)chroman-3-yl phosphate for 5 days by tonometer", "type": "functional", "in_short": "as §3"}, "[23]": {"test_system": "Mus musculus", "test": "Antiglaucoma activity in normotensive C57BL/6 mouse assessed as reduction in intraocular pressure at 5 mM compound solution in PBS administered topically once daily as bolus dose to one eye for 6 days measured up to 72 hrs post treatment by tonometer", "type": "functional, organism-based", "in_short": "as §7"}, "[24]": {"test_system": "Mus musculus", "test": "Antiglaucoma activity in normotensive C57BL/6 mouse assessed as reduction in intraocular pressure at 5 mM administered topically as solution in mixture of DMSO, cremophor EL and PBS once daily as bolus dose to one eye for 5 days measured up to 23 hrs post daily administration by tonometer", "type": "functional", "in_short": "as §5"}, "[25]": {"test_system": "Mus musculus", "test": "Antiglaucoma activity in normotensive C57BL/6 mouse assessed as reduction in intraocular pressure at 2.5 mM compound solution in PBS administered topically once daily as bolus dose to contralateral eye for 7 days measured up to 48 hrs after cessation of drug treatment by tonometer", "type": "functional, organism-based", "in_short": "as §1"}}, "note": "Activity calls are given as the source filed them. The rule behind the calls is not given here.", "data": [{"smiles": "CC1(C)Oc2ccc(C#N)cc2[C@@H](N2CCCC2=O)[C@@H]1OCOP(=O)([O-])[O-].[Na+].[Na+]", "note": "(racemic)", "values": [{"measurement": "Activity", "setting": "[1]", "value": 1.81, "unit": "mmHg"}, {"measurement": "Stability", "setting": "[2]", "value": "Stable"}, {"measurement": "Stability", "setting": "[3]", "value": "Stable"}]}, {"smiles": "CC1(C)Oc2ccc(C#N)cc2[C@H](N2CCCC2=O)[C@H]1OP(=O)([O-])[O-].[Na+].[Na+]", "values": [{"measurement": "Activity", "setting": "[4]", "value": "Non-Toxic"}, {"measurement": "Activity", "setting": "[5]", "value": 0.14, "unit": "mmHg"}, {"measurement": "Activity", "setting": "[6]", "value": "Non-Toxic"}]}, {"smiles": "CC1(C)Oc2ccc(C#N)cc2[C@@H](N2CCCC2=O)[C@@H]1O", "note": "[LEVCROMAKALIM]", "values": [{"measurement": "Activity", "setting": "[7]", "value": "Non-Toxic"}, {"measurement": "Activity", "setting": "[8]", "value": "Non-Toxic"}, {"measurement": "Activity", "setting": "[9]", "value": 3.37, "unit": "mmHg"}]}, {"smiles": "CC1(C)Oc2ccc(C#N)cc2[C@H](N2CCCC2=O)[C@H]1O", "note": "[(-)-CROMAKALIM]", "values": [{"measurement": "Activity", "setting": "[10]", "value": "Non-Toxic"}, {"measurement": "Activity", "setting": "[11]", "value": "Non-Toxic"}, {"measurement": "Activity", "setting": "[12]", "value": 0.73, "unit": "mmHg"}]}, {"smiles": "CC1(C)Oc2ccc(C#N)cc2[C@@H](N2CCCC2=O)[C@@H]1OP(=O)([O-])[O-].[Na+].[Na+]", "note": "(racemic)", "values": [{"measurement": "Stability", "setting": "[13]", "value": "> 6", "unit": "months"}, {"measurement": "Activity", "setting": "[1]", "value": 2.5, "unit": "mmHg"}, {"measurement": "solubility", "setting": "[14]", "value": "Soluble"}]}, {"smiles": "CC(C)C[C@H](NC(=O)CN)C(=O)O[C@H]1[C@H](N2CCCC2=O)c2cc(C#N)ccc2OC1(C)C", "values": [{"measurement": "Activity", "setting": "[15]", "value": 2.45, "unit": "mmHg"}]}, {"smiles": "CC(C)C[C@H](NC(=O)CN)C(=O)OCO[C@H]1[C@H](N2CCCC2=O)c2cc(C#N)ccc2OC1(C)C", "values": [{"measurement": "Activity", "setting": "[15]", "value": 1.93, "unit": "mmHg"}]}, {"smiles": "CC1(C)Oc2ccc(C#N)cc2[C@@H](N2CCCC2=O)[C@@H]1OP(=O)([O-])[O-].[Na+].[Na+]", "values": [{"measurement": "Activity", "setting": "[4]", "value": "Non-Toxic"}, {"measurement": "Drug metabolism", "setting": "[16]", "value": "Metabolite_Detected"}, {"measurement": "Activity", "setting": "[17]", "value": "Non-Toxic"}, {"measurement": "Activity", "setting": "[18]", "value": 2.26, "unit": "mmHg"}, {"measurement": "Activity", "setting": "[1]", "value": 3.14, "unit": "mmHg"}, {"measurement": "Activity", "setting": "[19]", "value": "Non-Toxic"}, {"measurement": "Activity", "setting": "[20]", "value": "Non-Toxic"}, {"measurement": "Activity", "setting": "[6]", "value": "Non-Toxic"}, {"measurement": "Activity", "setting": "[21]", "value": 2.02, "unit": "mmHg"}, {"measurement": "Activity", "setting": "[22]", "value": 3.82, "unit": "mmHg"}]}, {"smiles": "CC1(C)Oc2ccc(C(F)(F)F)cc2[C@@H](N2CCCC2=O)[C@@H]1OP(=O)([O-])[O-].[Na+].[Na+]", "values": [{"measurement": "Activity", "setting": "[15]", "value": 3.91, "unit": "mmHg"}, {"measurement": "Activity", "setting": "[18]", "value": 1.6, "unit": "mmHg"}, {"measurement": "Activity", "setting": "[23]", "value": "Active"}, {"measurement": "Activity", "setting": "[21]", "value": 1.06, "unit": "mmHg"}]}, {"smiles": "CC1(C)Oc2ccc(C#N)cc2[C@@H](N2CCCC2=O)[C@@H]1O", "note": "(racemic) [LEVCROMAKALIM]", "values": [{"measurement": "Activity", "setting": "[24]", "value": 3.19, "unit": "mmHg"}]}, {"smiles": "CC1(C)Oc2ccc(C#N)cc2[C@@H](N2CCCC2=O)[C@@H]1OP(=O)(O)O", "values": [{"measurement": "Activity", "setting": "[25]", "value": "inactive"}]}, {"smiles": "CC(C)C[C@@H](NC(=O)CN)C(=O)O[C@H]1[C@H](N2CCCC2=O)c2cc(C#N)ccc2OC1(C)C", "values": [{"measurement": "Activity", "setting": "[15]", "value": 1.57, "unit": "mmHg"}]}]}
